Assay results reported in ChEMBL document CHEMBL4373711, “Development of 3,5-Dinitrophenyl-Containing 1,2,4-Triazoles and Their Trifluoromethyl Analogues as Highly Efficient Antitubercular Agents Inhibiting Decaprenylphosphoryl-β-d-ribofuranose 2'-Oxidase” (J Med Chem, 2019).
In brackets after ≈: the same amount, converted by molar mass. Activity calls are given as the source filed them. The rule behind the calls is not given here.

Key:
[1] = target: T1, Decaprenylphosphoryl-beta-D-ribose oxidase (Mycobacterium smegmatis (strain ATCC 700084 / mc(2)155)) (UniProt A0R607); experiment: Inhibition of DprE1 in Mycolicibacterium smegmatis MC2 155 lysate assessed as reduction in epimerization of P[14C]RPP to DP[14C]A at 70 uM measured after 1.5 hrs in presence of NADH by TLC-based autoradiography; type: subcellular
T1 sequence (whole entry): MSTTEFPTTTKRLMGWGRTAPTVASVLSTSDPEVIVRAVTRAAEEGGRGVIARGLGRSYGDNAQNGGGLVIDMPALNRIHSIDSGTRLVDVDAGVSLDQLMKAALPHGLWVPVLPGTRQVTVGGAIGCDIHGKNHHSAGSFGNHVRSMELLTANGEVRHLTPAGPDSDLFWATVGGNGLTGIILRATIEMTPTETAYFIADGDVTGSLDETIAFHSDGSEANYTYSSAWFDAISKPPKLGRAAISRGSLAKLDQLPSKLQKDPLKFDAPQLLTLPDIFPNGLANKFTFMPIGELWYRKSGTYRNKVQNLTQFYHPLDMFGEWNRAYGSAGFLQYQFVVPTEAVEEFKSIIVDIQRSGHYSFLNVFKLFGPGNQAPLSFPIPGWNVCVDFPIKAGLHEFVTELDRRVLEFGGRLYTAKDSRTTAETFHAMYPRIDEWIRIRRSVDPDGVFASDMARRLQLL
Procedure, shortened: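 Cell-free DPA synthesis used a membrane/cell-envelope fraction (430 µg), spun at 100 000 × g, from sonicated M. smegmatis mc2155. The fraction was incubated 1.5 h with 15,000 dpm P[14C]RPP and NADH. BTZ was used at 70 µM and test compounds at 700 µM final, both added from DMSO stocks. Lipids were extracted, 25% was resolved by TLC, and autoradiography ran 8 days at -80 °C.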

[2] = target: T2, Decaprenylphosphoryl-beta-D-ribose oxidase (Mycobacterium tuberculosis (strain ATCC 25618 / H37Rv)) (UniProt P9WJF1); experiment: Inhibition of DprE1 in Mycobacterium tuberculosis H37Rv assessed as accumulation of trehalose monomycolates at 10 times MIC measured after 24 hrs in presence of [14C]-acetate by TLC-based autoradiography
T2 sequence (whole entry): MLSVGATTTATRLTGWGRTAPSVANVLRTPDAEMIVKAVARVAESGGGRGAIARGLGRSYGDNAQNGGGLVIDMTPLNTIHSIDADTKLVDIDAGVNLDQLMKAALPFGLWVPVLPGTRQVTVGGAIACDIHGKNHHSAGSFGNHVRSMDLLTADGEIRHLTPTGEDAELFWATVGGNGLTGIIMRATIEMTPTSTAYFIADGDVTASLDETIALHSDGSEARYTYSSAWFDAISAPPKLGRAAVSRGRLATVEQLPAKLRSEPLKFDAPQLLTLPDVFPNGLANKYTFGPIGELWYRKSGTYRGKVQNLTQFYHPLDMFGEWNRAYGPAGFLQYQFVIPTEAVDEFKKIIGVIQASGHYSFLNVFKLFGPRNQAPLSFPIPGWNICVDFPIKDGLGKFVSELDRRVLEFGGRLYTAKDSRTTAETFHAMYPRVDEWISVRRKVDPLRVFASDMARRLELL
Procedure, shortened: (§1)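 M. tuberculosis H37Rv cultures were exposed to compound at final 10× or 100× MIC, or to DMSO, together with [14C]-acetate at 1 µCi/ml final. After 24 h, lipids were extracted in CHCl3/CH3OH (2:1) for 2 h at 65 °C and given two Folch washes. Extracts were run on TLC in CHCl3/CH3OH/H2O (20:4:0.5), then autoradiographed for 7 days at -80 °C.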

[3] = target: T2, Decaprenylphosphoryl-beta-D-ribose oxidase (Mycobacterium tuberculosis (strain ATCC 25618 / H37Rv)); experiment: Inhibition of DprE1 in Mycobacterium tuberculosis H37Rv assessed as accumulation of trehalose dimycolates at 10 times MIC measured after 24 hrs in presence of [14C]-acetate by TLC-based autoradiography; procedure, shortened: as §1
[4] = tested on: Staphylococcus aureus; experiment: Antibacterial activity against Staphylococcus aureus subsp. aureus ATCC 29213 CCM 4223 at highest concentration measured after 24 to 48 hrs by alamar blue dye based broth microdilution assay; type: functional, organism-based
[5] = tested on: Lichtheimia corymbifera; experiment: Antifungal activity against Lichtheimia corymbifera CCM 8077 at highest concentration measured after 24 to 48 hrs by alamar blue dye based broth microdilution assay; type: functional, organism-based
[6] = Genotoxicity in Salmonella typhimurium TA98 at 30 uM in presence of rat liver S9 fraction by Ames test; type: toxicity, subcellular; conditions: salmonella enterica subsp. enterica serovar typhimurium, s9, 30 µM
Procedure, shortened: (§2)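 Microplate fluctuation Ames reverse-mutation test following kit instructions; TA98 detects frameshift and TA100 base-exchange mutations. Compound at 30 µM final with Aroclor-1254-induced rat liver S9 plus cofactors.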

[7] = tested on: Candida parapsilosis; experiment: Antifungal activity against Candida parapsilosis ATCC 22019 CCM 8260 at highest concentration measured after 24 to 48 hrs by alamar blue dye based broth microdilution assay; type: functional, organism-based
[8] = tested on: Mycobacterium kansasii; experiment: Antimycobacterial activity against Mycobacterium kansasii 6509/96 after 14 days; type: functional; conditions: 6509/96, 336 h
Procedure, shortened: (§3)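 Microdilution in Šula's semisynthetic medium; compounds in DMSO at 32–0.03 µM. Inoculum from 1.0 McFarland suspension diluted 10-4. […] Isoniazid and rifampicin as reference drugs.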

[9] = tested on: Candida tropicalis; experiment: Antifungal activity against Candida tropicalis ATCC 750 CCM 8264 at highest concentration measured after 24 to 48 hrs by alamar blue dye based broth microdilution assay; type: functional, organism-based
[10] = tested on: Klebsiella pneumoniae; experiment: Antibacterial activity against Klebsiella pneumoniae at highest concentration measured after 24 to 48 hrs by alamar blue dye based broth microdilution assay; type: functional, organism-based
[11] = tested on: Serratia marcescens; experiment: Antibacterial activity against Serratia marcescens at highest concentration measured after 24 to 48 hrs by alamar blue dye based broth microdilution assay; type: functional, organism-based
[12] = tested on: Mycobacterium tuberculosis; experiment: Antimycobacterial activity against Mycobacterium tuberculosis H37Rv CNCTC My 331/88 after 14 days; type: functional; conditions: H37Rv CNCTC My 331/88, 336 h
Procedure, shortened: (§4)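 M. tuberculosis strains (H37Rv and clinical MDR/XDR isolates) tested by microdilution in Šula's semisynthetic medium. Compounds were dissolved in DMSO and tested at 32 to 0.03 µM in twofold steps. Inoculum was a 1.0 McFarland suspension diluted 10-3. Plates were incubated at 37 °C and read at 14 and 21 days.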

[13] = tested on: Mycobacterium tuberculosis; experiment: Antimycobacterial activity against XDR Mycobacterium tuberculosis Praha 131 after 14 days; type: functional; conditions: Praha 131, 336 h; procedure, shortened: as §4
[14] = Genotoxicity in Salmonella typhimurium TA100 at 30 uM in presence of rat liver S9 fraction by Ames test; type: toxicity, subcellular; conditions: salmonella enterica subsp. enterica serovar typhimurium, s9, 30 µM; procedure, shortened: as §2
[15] = tested on: Mycobacterium tuberculosis; experiment: Antimycobacterial activity against Mycobacterium tuberculosis H37Rv CNCTC My 331/88 after 21 days; type: functional; conditions: H37Rv CNCTC My 331/88, 504 h; procedure, shortened: as §4
[16] = tested on: Aspergillus fumigatus; experiment: Antifungal activity against Aspergillus fumigatus ATCC 204305 at highest concentration measured after 24 to 48 hrs by alamar blue dye based broth microdilution assay; type: functional, organism-based
[17] = Cytotoxicity against human HepG2 cells assessed as cell viability at 30 uM after 48 hrs by CellTiter 96 aqueous one solution assay relative to control; type: cell-based; conditions: read-out: Activity
Procedure, shortened: (§5)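 HepG2 (DMEM, 10% FBS, 1 mM pyruvate) or A431 (DMEM, 10% FBS) seeded 10,000 cells/well, 24 h at 37 °C, 5% CO2, then 30 µM compound for 48 h. MTS reagent 60 min, absorbance 490 nm, background subtracted; 0.1% DMSO vehicle = 100%, 10% SDS = 0% viability.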

[18] = tested on: Staphylococcus aureus; experiment: Antibacterial activity against methicillin-resistant Staphylococcus aureus subsp. aureus ATCC 43300 CCM 4750 at highest concentration measured after 24 to 48 hrs by alamar blue dye based broth microdilution assay; type: functional, organism-based
[19] = tested on: Escherichia coli; experiment: Antibacterial activity against Escherichia coli ATCC 25922 CCM 3954 at highest concentration measured after 24 to 48 hrs by alamar blue dye based broth microdilution assay; type: functional, organism-based
[20] = tested on: Mycobacterium kansasii; experiment: Antimycobacterial activity against Mycobacterium kansasii 6509/96 after 7 days; type: functional; conditions: 6509/96, 168 h; procedure, shortened: as §3
[21] = tested on: Mycobacterium kansasii; experiment: Antimycobacterial activity against Mycobacterium kansasii 6509/96 after 21 days; type: functional; conditions: 6509/96, 504 h; procedure, shortened: as §3
[22] = tested on: Candida albicans; experiment: Antifungal activity against Candida albicans ATCC 24433 CCM 8320 at highest concentration measured after 24 to 48 hrs by alamar blue dye based broth microdilution assay; type: functional, organism-based
[23] = tested on: Staphylococcus epidermidis; experiment: Antibacterial activity against Staphylococcus epidermidis at highest concentration measured after 24 to 48 hrs by alamar blue dye based broth microdilution assay; type: functional, organism-based
[24] = tested on: A-431; experiment: Cytotoxicity against human A431 cells assessed as reduction in cell viability after 48 hrs by CellTiter 96 aqueous one solution assay; type: cell-based; conditions: A-431, 48 h
[25] = tested on: Mycobacterium kansasii; experiment: Antimycobacterial activity against Mycobacterium kansasii CNCTC My 235/80 after 7 days; type: functional; conditions: CNCTC My 235/80, 168 h; procedure, shortened: as §3
[26] = tested on: Mycobacterium avium; experiment: Antimycobacterial activity against Mycobacterium avium CNCTC My 330/88 after 14 days; type: functional; conditions: CNCTC My 330/88, 336 h
Procedure, shortened: (§6)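 M. avium was tested by microdilution in Šula's semisynthetic medium, with compounds dissolved in DMSO and serially diluted from 1000 down to 1. Inoculum was a 1.0 McFarland suspension diluted 10-5. Plates were incubated at 37 °C and read at 14 and 21 days. […] Isoniazid and rifampicin served as standards.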

[27] = tested on: Trichophyton interdigitale; experiment: Antifungal activity against Trichophyton interdigitale ATCC 9533 CCM 8377 at highest concentration measured after 72 to 120 hrs by alamar blue dye based broth microdilution assay; type: functional
[28] = tested on: Pseudomonas aeruginosa; experiment: Antibacterial activity against Pseudomonas aeruginosa ATCC 27853 CCM 3955 at highest concentration measured after 24 to 48 hrs by alamar blue dye based broth microdilution assay; type: functional, organism-based
[29] = tested on: Mycobacterium tuberculosis; experiment: Antimycobacterial activity against XDR Mycobacterium tuberculosis Praha 131 after 21 days; type: functional; conditions: Praha 131, 504 h; procedure, shortened: as §4
[30] = tested on: Pichia kudriavzevii; experiment: Antifungal activity against Candida krusei ATCC 6258 CCM8271 at highest concentration measured after 24 to 48 hrs by alamar blue dye based broth microdilution assay; type: functional, organism-based
[31] = Cytotoxicity against human A431 cells assessed as cell viability at 30 uM after 48 hrs by CellTiter 96 aqueous one solution assay relative to control; type: cell-based, A-431; conditions: read-out: Activity; procedure, shortened: as §5
[32] = tested on: Mycobacterium avium; experiment: Antimycobacterial activity against Mycobacterium avium CNCTC My 330/88 after 21 days; type: functional; conditions: CNCTC My 330/88, 504 h; procedure, shortened: as §6
[33] = tested on: HepG2; experiment: Cytotoxicity against human HepG2 cells assessed as reduction in cell viability after 48 hrs by CellTiter 96 aqueous one solution assay; type: cell-based; conditions: HepG2, 48 h
[34] = tested on: Mycobacterium kansasii; experiment: Antimycobacterial activity against Mycobacterium kansasii CNCTC My 235/80 after 14 days; type: functional; conditions: CNCTC My 235/80, 336 h; procedure, shortened: as §3
[35] = tested on: Mycobacterium kansasii; experiment: Antimycobacterial activity against Mycobacterium kansasii CNCTC My 235/80 after 21 days; type: functional; conditions: CNCTC My 235/80, 504 h; procedure, shortened: as §3
[36] = tested on: Enterococcus faecalis; experiment: Antibacterial activity against Enterococcus faecalis ATCC 29212 CCM 4224 at highest concentration measured after 24 to 48 hrs by alamar blue dye based broth microdilution assay; type: functional, organism-based
[37] = tested on: Aspergillus flavus; experiment: Antifungal activity against Aspergillus flavus CCM 8363 at highest concentration measured after 24 to 48 hrs by alamar blue dye based broth microdilution assay; type: functional, organism-based

Structure (SMILES): C[C@H]1COC2(CCN(c3nc(=O)c4cc(C(F)(F)F)cc([N+](=O)[O-])c4s3)CC2)O1
- inhibition [1]: Active
- inhibition [2]: Active
- inhibition [3]: Active

Structure (SMILES): Cn1c(SCc2ccc(Cl)cc2)nnc1-c1cc([N+](=O)[O-])cc([N+](=O)[O-])c1
- Activity [4]: inactive
- Activity [5]: inactive
- Activity [6]: Non-Toxic
- Activity [7]: inactive
- MIC99 [8]: 0.25 µM (≈ 0.101 µg/mL)
- Activity [9]: inactive
- Activity [10]: inactive
- Activity [11]: inactive
- MIC99 [12]: 0.125 µM (≈ 0.0507 µg/mL)
- MIC99 [13]: 0.125 µM (≈ 0.0507 µg/mL)
- Activity [14]: Non-Toxic
- MIC99 [15]: 0.125 µM (≈ 0.0507 µg/mL)
- Activity [16]: inactive
- viability at 48 h, 30 µM [17]: 104%
- Activity [18]: inactive
- Activity [19]: inactive
- MIC99 [20]: 0.125 µM (≈ 0.0507 µg/mL)
- MIC99 [21]: 0.5 µM (≈ 0.203 µg/mL)
- Activity [22]: inactive
- Activity [23]: inactive
- IC50 [24]: > 30 µM
- MIC99 [25]: 0.25 µM (≈ 0.101 µg/mL)
- MIC99 [26]: 8 µM (≈ 3.25 µg/mL)
- Activity [27]: inactive
- Activity [28]: inactive
- MIC99 [29]: 0.125 µM (≈ 0.0507 µg/mL)
- Activity [30]: inactive
- viability at 48 h, 30 µM [31]: 85%
- MIC99 [32]: 8 µM (≈ 3.25 µg/mL)
- IC50 [33]: > 30 µM
- MIC99 [34]: 0.5 µM (≈ 0.203 µg/mL)
- MIC99 [35]: 0.5 µM (≈ 0.203 µg/mL)
- Activity [36]: inactive
- Activity [37]: inactive
